From ChEMBL document CHEMBL3526056, “Characterization of in vitro glucuronidation clearance of a range of drugs in human kidney microsomes: comparison with liver and intestinal glucuronidation and impact of albumin” (Drug Metab Dispos, 2012)

What was measured:
[1] = target: T1, UDP-glucuronosyltransferase 2B7 (Homo sapiens, UniProt P16662); experiment: Drug metabolism in human kidney microsomes assessed as UGT2B7-mediated unbound intrinsic glucuronidation clearance at 1 uM after 30 to 60 mins by LC-MS/MS analysis in presence of 1% bovine serum albumin; type: ADME
T1 sequence (P16662 whole entry): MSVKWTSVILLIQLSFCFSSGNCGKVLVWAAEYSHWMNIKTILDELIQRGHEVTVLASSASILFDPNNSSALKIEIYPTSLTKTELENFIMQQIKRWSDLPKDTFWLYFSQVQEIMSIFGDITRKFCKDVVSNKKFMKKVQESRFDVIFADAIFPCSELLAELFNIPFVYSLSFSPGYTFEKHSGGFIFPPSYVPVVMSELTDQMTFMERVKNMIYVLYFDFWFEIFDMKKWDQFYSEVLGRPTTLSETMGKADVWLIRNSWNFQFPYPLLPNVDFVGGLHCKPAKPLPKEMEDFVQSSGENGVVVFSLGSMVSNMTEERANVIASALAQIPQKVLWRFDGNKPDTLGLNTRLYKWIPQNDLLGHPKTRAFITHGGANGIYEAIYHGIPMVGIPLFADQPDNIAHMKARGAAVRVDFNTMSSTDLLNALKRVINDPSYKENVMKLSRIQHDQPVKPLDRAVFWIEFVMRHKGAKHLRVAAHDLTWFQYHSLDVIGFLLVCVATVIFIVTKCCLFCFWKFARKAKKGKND

[2] = Renal clearance in human; type: ADME, organism-based, Kidney; settings: in vivo
[3] = Fraction unbound in human plasma
[4] = test system: Liver microsome; experiment: Fraction metabolized glucuronidation in human liver microsomes in presence of UDP-glucuronosyltransferase; type: ADME
[5] = test system: Liver microsome; experiment: Fraction metabolized glucuronidation in human liver microsomes in presence of UDP-glucuronosyltransferase and bovine serum albumin; type: ADME
[6] = Glucuronidation clearance in human liver microsomes; type: ADME
[7] = Glucuronidation clearance in human liver microsomes in presence of bovine serum albumin; type: ADME
[8] = Fraction unbound in human liver microsomes at 1 uM after 30 to 60 mins by LC-MS/MS analysis; type: ADME
[9] = Fraction unbound in human kidney microsomes at 1 uM after 30 to 60 mins by LC-MS/MS analysis; type: ADME
[10] = Fraction unbound in human intestinal microsomes at 1 uM after 30 to 60 mins by LC-MS/MS analysis; type: ADME, Intestine, Microsome
[11] = test system: Liver microsome; experiment: Fraction unbound in human liver microsomes at 1 uM after 30 to 60 mins by LC-MS/MS analysis in presence of 1% bovine serum albumin; type: ADME; settings: microsomes, 1 µM
[12] = test system: Liver microsome; experiment: Unbound intrinsic glucuronidation clearance in human liver microsomes at 1 uM after 30 to 60 mins by LC-MS/MS analysis in presence of UDP-glucuronosyltransferase; type: ADME
Procedure, shortened: (§1)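 Alamethicin-activated pooled microsomes (HLM 150 donors; HKM 8; HIM 18). Drug at 1 μM final, preincubated 5 min at 37°C in 0.1 M phosphate pH 7.1 with 3.45 mM MgCl2, 1.15 mM EDTA, 115 μM saccharic acid lactone. Started with […] cofactor (5 mM final), 30–60 min. Cofactor-free controls. Parent depletion by LC-MS/MS, single-exponential k. Corrected by HLM-dialysis fu,inc. Duplicates; n=3 (HIM n=1).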

[13] = test system: Liver microsome; experiment: Unbound intrinsic glucuronidation clearance in human liver microsomes at 1 uM after 30 to 60 mins by LC-MS/MS analysis in presence of UDP-glucuronosyltransferase and 1% bovine serum albumin; type: ADME
[14] = Unbound intrinsic glucuronidation clearance in human kidney microsomes at 1 uM after 30 to 60 mins by LC-MS/MS analysis in presence of UDP-glucuronosyltransferase; type: ADME, microsome; procedure, shortened: as §1
[15] = target: T1, UDP-glucuronosyltransferase 2B7; experiment: Drug metabolism in human intestinal microsomes assessed as UGT2B7-mediated unbound intrinsic glucuronidation clearance at 1 uM after 30 to 60 mins by LC-MS/MS analysis; type: ADME, Intestine
[16] = Unbound intrinsic glucuronidation clearance in human kidney microsomes at 1 uM after 30 to 60 mins by LC-MS/MS analysis in presence of UDP-glucuronosyltransferase and 1% bovine serum albumin; type: ADME, microsome
[17] = Unbound intrinsic glucuronidation clearance in human intestinal microsomes at 1 uM after 30 to 60 mins by LC-MS/MS analysis in presence of UDP-glucuronosyltransferase; type: ADME, Intestine, Microsome; procedure, shortened: as §1
[18] = Unbound intrinsic glucuronidation clearance in human intestinal microsomes at 1 uM after 30 to 60 mins by LC-MS/MS analysis in presence of UDP-glucuronosyltransferase and 1% bovine serum albumin; type: ADME, Intestine, Microsome
[19] = target: T1, UDP-glucuronosyltransferase 2B7; experiment: Drug metabolism in human liver microsomes assessed as UGT2B7-mediated unbound intrinsic glucuronidation clearance at 1 uM after 30 to 60 mins by LC-MS/MS analysis; type: ADME
[20] = target: T1, UDP-glucuronosyltransferase 2B7; experiment: Drug metabolism in human kidney microsomes assessed as UGT2B7-mediated unbound intrinsic glucuronidation clearance at 1 uM after 30 to 60 mins by LC-MS/MS analysis; type: ADME
[21] = target: T1, UDP-glucuronosyltransferase 2B7; experiment: Drug metabolism in human liver microsomes assessed as UGT2B7-mediated unbound intrinsic glucuronidation clearance at 1 uM after 30 to 60 mins by LC-MS/MS analysis in presence of 1% bovine serum albumin; type: ADME
[22] = Drug metabolism in human kidney microsomes assessed as UGT1A8/2B7-mediated unbound intrinsic glucuronidation clearance at 1 uM after 30 to 60 mins by LC-MS/MS analysis in presence of 2% bovine serum albumin; type: ADME
Procedure, shortened: (§2)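 Pooled alamethicin-activated human liver, kidney or intestinal microsomes. […] Duplicate incubations of 30–60 min, with no-cofactor controls. Parent depletion read by LC-MS/MS. k from a single-exponential fit, corrected by fu,inc.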

[23] = Ratio of UGT1A8/2B7-mediated unbound intrinsic glucuronidation clearance in human kidney microsomes to UGT1A8/2B7-mediated unbound intrinsic glucuronidation clearance in human liver microsomes at 1 uM in presence of 2% bovine serum albumin; type: ADME
Procedure, shortened: (§3)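 Ratios of mean unbound CLint,UGT, each scaled per g tissue, between pooled liver, kidney and intestinal microsomes. Values come from 1 μM substrate-depletion assays in pH 7.1 phosphate at 37°C, run with or without BSA (1% for acids, 2% for bases/neutral drugs). Corrected for nonspecific binding. Kidney and liver n = 3; intestine n = 1; each in duplicate.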

[24] = Ratio of UGT1A8/2B7-mediated unbound intrinsic glucuronidation clearance in human intestinal microsomes to UGT1A8/2B7-mediated unbound intrinsic glucuronidation clearance in human liver microsomes at 1 uM in presence of 2% bovine serum albumin; type: ADME; procedure, shortened: as §3
[25] = Ratio of UGT1A8/2B7-mediated unbound intrinsic glucuronidation clearance in human kidney microsomes to UGT1A8/2B7-mediated unbound intrinsic glucuronidation clearance in human intestinal microsomes at 1 uM in presence of 2% bovine serum albumin; type: ADME; procedure, shortened: as §3
[26] = Clearance in iv dosed human; type: ADME, organism-based; settings: in vivo
[27] = Ratio of drug level blood to plasma in human; type: ADME; settings: blood and plasma
[28] = Fraction unbound in human liver microsomes at 1 uM […] by LC-MS/MS analysis in presence of 2% bovine serum albumin; type: ADME
[29] = test system: Liver microsome; experiment: Unbound intrinsic glucuronidation clearance in human liver microsomes at 1 uM after 30 to 60 mins by LC-MS/MS analysis in presence of UDP-glucuronosyltransferase and 2% bovine serum albumin; type: ADME; procedure, shortened: as §2
[30] = Drug metabolism in human intestinal microsomes assessed as UGT1A8/2B7-mediated unbound intrinsic glucuronidation clearance at 1 uM after 30 to 60 mins by LC-MS/MS analysis; type: ADME, Intestine; procedure, shortened: as §2
[31] = Ratio of UGT1A8/2B7-mediated unbound intrinsic glucuronidation clearance in human kidney microsomes to UGT1A8/2B7-mediated unbound intrinsic glucuronidation clearance in human liver microsomes at 1 uM; type: ADME; procedure, shortened: as §3
[32] = Unbound intrinsic glucuronidation clearance in human kidney microsomes at 1 uM after 30 to 60 mins by LC-MS/MS analysis in presence of UDP-glucuronosyltransferase and 2% bovine serum albumin; type: ADME, microsome; procedure, shortened: as §2
[33] = Unbound intrinsic glucuronidation clearance in human intestinal microsomes at 1 uM after 30 to 60 mins by LC-MS/MS analysis in presence of UDP-glucuronosyltransferase and 2% bovine serum albumin; type: ADME, Intestine, Microsome; procedure, shortened: as §2
[34] = Ratio of unbound intrinsic glucuronidation clearance in human intestinal microsomes in presence of 2% bovine serum albumin to unbound intrinsic glucuronidation clearance in human intestinal microsomes in absence of bovine serum albumin; type: ADME, Intestine, Microsome
Procedure, shortened: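 Ratios of mean scaled unbound CLint,UGT (per g tissue) between tissues, or between with and without BSA. Microsomal depletion assays at 1 μM, or 5 μM for propofol, in pH 7.1 phosphate at 37°C, read by LC-MS/MS. Kidney and liver n = 3, intestine n = 1, each in duplicate.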

[35] = Drug metabolism in human liver microsomes assessed as UGT1A8/2B7-mediated unbound intrinsic glucuronidation clearance at 1 uM after 30 to 60 mins by LC-MS/MS analysis; type: ADME; procedure, shortened: as §2
[36] = Drug metabolism in human kidney microsomes assessed as UGT1A8/2B7-mediated unbound intrinsic glucuronidation clearance at 1 uM after 30 to 60 mins by LC-MS/MS analysis; type: ADME; procedure, shortened: as §2
[37] = Ratio of UGT1A8/2B7-mediated unbound intrinsic glucuronidation clearance in human intestinal microsomes to UGT1A8/2B7-mediated unbound intrinsic glucuronidation clearance in human liver microsomes at 1 uM; type: ADME; procedure, shortened: as §3
[38] = Ratio of UGT1A8/2B7-mediated unbound intrinsic glucuronidation clearance in human kidney microsomes to UGT1A8/2B7-mediated unbound intrinsic glucuronidation clearance in human intestinal microsomes at 1 uM; type: ADME; procedure, shortened: as §3
[39] = Drug metabolism in human liver microsomes assessed as UGT1A8/2B7-mediated unbound intrinsic glucuronidation clearance at 1 uM after 30 to 60 mins by LC-MS/MS analysis in presence of 2% bovine serum albumin; type: ADME; procedure, shortened: as §2

For `Cc1ccc(C)c(OCCCC(C)(C)C(=O)O)c1` [GEMFIBROZIL], the CL free [1] was 24.4 mL/min/g, the CL renal [2] was 0.02 mL/min/kg and the fraction unbound [3] was 0.005. For the same compound, the Drug metabolism [4] was 0.79, the Drug metabolism [5] was 0.86 and the CLhep predicted [6] was 1.78 mL/min/kg. It also gave a CLhep predicted [7] of 1.93 mL/min/kg, a fraction unbound at 1 µM [8] of 0.9 and a fraction unbound at 1 µM [9] of 0.9. For the same compound, the fraction unbound at 1 µM [10] was 0.82, the Fu [11] was 0.01 and the CL free [12] was 259 µL/min/mg. For the same compound, the CL free [13] was 1840 µL/min/mg, the CL free [14] was 265 µL/min/mg and the CL free [15] was 0.492 mL/min/g. For the same compound, the CL free [16] was 1910 µL/min/mg, the CL free [17] was 23.9 µL/min/mg and the CL free [18] was 40 µL/min/mg. The CL free [19] was 10.4 mL/min/g, the CL free [20] was 3.39 mL/min/g and the CL free [21] was 73.6 mL/min/g.
For `C=CCN1CC[C@]23c4c5ccc(O)c4O[C@H]2C(=O)CC[C@@]3(O)[C@H]1C5` [NALOXONE], the CL free [22] was 0.675 mL/min/g, the Ratio [23] was 0.304 and the Ratio [24] was 0.131. For the same compound, the Ratio [25] was 2.31, the clearance [26] was 21.7 mL/min/kg and the fraction unbound [3] was 0.57. It also gave a blood plasma ratio [27] of 1, a Drug metabolism [4] of 0.65 and a Drug metabolism [5] of 0.89. The CLhep predicted [6] was 14.1 mL/min/kg, the CLhep predicted [7] was 19.3 mL/min/kg and the fraction unbound at 1 µM [8] was 1. It also gave a fraction unbound at 1 µM [9] of 1, a fraction unbound at 1 µM [10] of 1 and a fraction unbound at 1 µM [28] of 0.96. For the same compound, the CL free [12] was 10 µL/min/mg, the CL free [29] was 55.6 µL/min/mg and the CL free [14] was 10.9 µL/min/mg. For the same compound, the CL free [30] was 0.01 mL/min/g, the Ratio [31] was 0.348 and the CL free [32] was 52.7 µL/min/mg. It also gave a CL free [17] of 0.502 µL/min/mg, a CL free [33] of 14.2 µL/min/mg and a Ratio [34] of 28. For the same compound, the CL free [35] was 0.402 mL/min/g, the CL free [36] was 0.14 mL/min/g and the Ratio [37] was 0.026. It also gave a Ratio [38] of 13.5 and a CL free [39] of 2.22 mL/min/g.
